Calls of active or inactive are those of the source. The rule behind the calls is not given here.
How the values were obtained:
Homo sapiens = species on record: Homo sapiens; test: Activation of PPARgamma/RXR heterodimer in human hepatoma cells assessed as potentiation of rosiglitazone-induced increase in ANGPTL4 mRNA level at 10 uM by quantitative RT-PCR analysis; format: cell-based
Procedure, shortened: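 HLE human hepatoma cells (DMEM, 10% FBS, 37 °C, 5% CO2) treated with or without rosiglitazone; ANGPTL4 mRNA by SYBR green qRT-PCR, β-actin-normalized delta-delta Ct, fold vs vehicle; means ± SD of three determinants, representative of three experiments.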

[1] = target: T1, Peroxisome proliferator-activated receptor delta (Mus musculus) (UniProt P35396); test: Activation of PPARdelta in mouse C2C12 cells assessed as induction of CPT1A mRNA expression at 10 uM after 24 hrs in presence of GW501516 by quantitative RT-PCR analysis; format: cell-based
T1 sequence (whole entry): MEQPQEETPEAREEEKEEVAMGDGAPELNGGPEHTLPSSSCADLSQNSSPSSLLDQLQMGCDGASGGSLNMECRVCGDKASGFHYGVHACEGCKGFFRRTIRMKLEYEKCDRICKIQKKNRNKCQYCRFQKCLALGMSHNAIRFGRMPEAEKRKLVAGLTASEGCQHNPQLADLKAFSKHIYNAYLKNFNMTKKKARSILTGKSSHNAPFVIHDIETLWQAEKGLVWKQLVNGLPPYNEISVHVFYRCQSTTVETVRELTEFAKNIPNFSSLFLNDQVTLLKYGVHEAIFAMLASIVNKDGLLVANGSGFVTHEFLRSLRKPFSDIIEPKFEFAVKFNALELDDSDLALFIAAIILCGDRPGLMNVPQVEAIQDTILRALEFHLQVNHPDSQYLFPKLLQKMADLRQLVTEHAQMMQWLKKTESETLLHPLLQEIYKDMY
Procedure, shortened: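 Differentiated C2C12 myotubes (2% horse serum, 5 days) exposed 24 h with or without PPARδ agonist GW501516 (1 μM). mRNA quantified by SYBR green real-time RT-PCR, normalized to β-actin by delta-delta Ct, and expressed as fold induction vs vehicle; means ± SD of four determinants from one of two independent experiments; one-way ANOVA with Bonferroni.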

[2] = target: T2, Retinoic acid receptor RXR-alpha (Homo sapiens) (UniProt P19793); test: Agonist activity at human RXR-alpha expressed in HEK293 cells coexpressing with pCMX-beta-gal at 10 uM after 24 to 48 hrs by luciferase reporter gene assay in presence of PA452 pan-antagonist; format: cell-based
T2 sequence (whole entry): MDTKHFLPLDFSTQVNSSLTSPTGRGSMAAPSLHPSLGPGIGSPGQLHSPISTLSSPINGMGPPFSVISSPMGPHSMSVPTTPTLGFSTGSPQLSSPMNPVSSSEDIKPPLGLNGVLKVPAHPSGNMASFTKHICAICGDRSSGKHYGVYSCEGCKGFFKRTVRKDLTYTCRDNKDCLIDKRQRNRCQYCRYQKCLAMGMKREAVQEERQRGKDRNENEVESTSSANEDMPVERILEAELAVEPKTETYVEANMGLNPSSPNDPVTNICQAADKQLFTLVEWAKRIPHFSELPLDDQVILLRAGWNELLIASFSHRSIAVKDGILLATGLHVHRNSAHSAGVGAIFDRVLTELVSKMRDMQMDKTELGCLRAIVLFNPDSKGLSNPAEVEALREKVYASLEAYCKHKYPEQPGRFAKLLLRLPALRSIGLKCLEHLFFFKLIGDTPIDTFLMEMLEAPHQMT
Procedure, shortened: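 RXRα reporter in HEK293: cotransfected with RXRα expression vector, luciferase reporter and pCMX-β-gal. Eight hours after transfection, cells were treated with test compound at 10 μM with or without the RXR pan-antagonist PA452 (10 μM). Luciferase was normalized to β-galactosidase. Means ± SD of three determinants; representative of three experiments; one-way ANOVA with Bonferroni's t-test.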

[3] = Activation of LXR in mouse C2C12 cells assessed as induction of LPL mRNA expression at 10 uM after 24 hrs by quantitative RT-PCR analysis; format: cell-based
[4] = Activation of LXR in mouse C2C12 cells assessed as induction of ApoE mRNA expression at 10 uM after 24 hrs by quantitative RT-PCR analysis; format: cell-based
Procedure, shortened: (§1)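 C2C12 myoblasts grown in DMEM/10% FBS, differentiated at confluence in 2% horse serum, medium changed every other day for 5 days; myotubes treated 24 h with or without T0901317 (1 μM). Total RNA, DNase-treated, oligo(dT) RT from 0.5 μg, SYBR green qPCR; normalized to β-actin (delta-delta Ct), fold over vehicle; mean ± SD of four determinants, one of two experiments.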

RAW264.7 = test: Activation of RXR/LXR heterodimer in mouse RAW264.7 cells assessed as increase in ABCA1 mRNA level at 10 uM by quantitative RT-PCR analysis; format: cell-based
Procedure, shortened: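 RAW264.7 macrophages in DMEM/10% FBS, exposed 24 h with or without LXR agonist T0901317; ABCA1 mRNA by SYBR green qRT-PCR, β-actin-normalized, fold vs vehicle; means ± SD of three determinants, one of three independent experiments; one-way ANOVA, Bonferroni.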

[5] = Activation of LXR in mouse C2C12 cells assessed as induction of ABCA1 mRNA expression at 10 uM after 24 hrs in presence of T0901317 by quantitative RT-PCR analysis; format: cell-based; procedure, shortened: as §1
[6] = target: T3, Retinoic acid receptor RXR-beta (Homo sapiens) (UniProt P28702); test: Binding affinity to RXRbeta (unknown origin) by receptor-SRC1 cofactor complex formation assay
T3 sequence (whole entry): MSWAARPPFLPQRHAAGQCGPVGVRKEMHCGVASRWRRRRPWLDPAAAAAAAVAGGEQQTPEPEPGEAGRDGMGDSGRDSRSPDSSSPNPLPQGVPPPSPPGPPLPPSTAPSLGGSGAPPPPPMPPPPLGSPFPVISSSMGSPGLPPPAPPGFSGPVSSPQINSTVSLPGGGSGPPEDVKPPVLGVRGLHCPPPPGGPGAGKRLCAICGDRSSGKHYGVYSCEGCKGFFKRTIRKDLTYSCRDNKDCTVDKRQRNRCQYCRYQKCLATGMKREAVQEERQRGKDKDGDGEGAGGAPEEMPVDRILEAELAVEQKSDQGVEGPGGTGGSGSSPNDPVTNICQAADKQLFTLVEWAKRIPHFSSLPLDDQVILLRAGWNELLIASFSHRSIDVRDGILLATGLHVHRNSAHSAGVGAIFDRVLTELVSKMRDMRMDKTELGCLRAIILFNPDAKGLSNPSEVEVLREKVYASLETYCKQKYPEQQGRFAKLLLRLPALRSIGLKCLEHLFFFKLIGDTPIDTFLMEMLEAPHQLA
Procedure, shortened: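 Ligand-dependent binding of RXR isotype to coactivator SRC-1 in an NR cofactor kit, detected with HRP-conjugated anti-RXR antibody at OD450. The full agonist CD3254 defined 100% and vehicle 0%. Efficacy was taken as maximum B/Bmax% and potency as EC50.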

[7] = Activation of LXR in mouse C2C12 cells assessed as induction of SREBP1 mRNA expression at 10 uM after 24 hrs in presence of T0901317 by quantitative RT-PCR analysis; format: cell-based; procedure, shortened: as §1

- Activity [1]: Active
- Activity [2]: inactive
- Activity [6]: inactive
Compound: CC(C)=CCc1cc([C@@H]2CC(=O)c3ccc(O)c(CC=C(C)C)c3O2)cc2c1OC(C(C)(C)O)C2 (some centres undefined)
- Activity (Homo sapiens): Active
- Activity [3]: Active
- Activity [4]: Active
- Activity (RAW264.7): Active
- Activity [5]: Active
- Activity [7]: inactive

Reference: ChEMBL document CHEMBL3351942, “Rexinoids isolated from Sophora tonkinensis with a gene expression profile distinct from the synthetic rexinoid bexarotene” (J Nat Prod, 2014)
